In ChEMBL document CHEMBL1138456 (J Med Chem, 2009):
Converted amounts (≈) assume the structure as drawn.

What was measured:
[1] = Aqueous solubility in water by shake flask method; type: physicochemical
How it was run: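 Solubility: about 5 mg solid per 1 mL deionized water, unbuffered, in triplicate. Samples were vortexed, sonicated and protected from light, then tumbled at 25 °C for 1 day. They were centrifuged, filtered and diluted, and analyzed by HPLC with UV detection at 215 nm.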

[2] = Chemical stability assessed as half life at pH 2 by HPLC; type: physicochemical; conditions: buffer
[3] = Stability assessed as half life at pH 8.0 in presence of calf intestine alkaline phosphatase; type: ADME, tissue-based; conditions: cattle
How it was run: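 Prodrug in 50 mM sodium phosphate pH 7.4 was incubated with calf intestinal alkaline phosphatase (0.000125 units/µL) in 10 mM Tris pH 8.0 at 37 °C for 30 min. Reactions were quenched with NaCl and MeOH/acetonitrile, held on ice for 30 min and centrifuged. Dephosphorylation half-life is in minutes.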

[4] = Clearance in rat at 5 mg/kg, iv; type: ADME, organism-based; set-up: dose 5 mg/kg, route intravenous; conditions: in vivo
[5] = Half life in rat at 5 mg/kg, iv; type: ADME, organism-based; set-up: dose 5 mg/kg, route intravenous; conditions: in vivo
[6] = Cmax in Sprague-Dawley rat plasma at 5 mg/kg, po coadministered with RTV; type: ADME, organism-based; set-up: dose 5 mg/kg, route oral
How it was run: (§1)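 Male Sprague-Dawley-derived rats (0.25-0.35 kg, n = 3) were given oral gavage doses equivalent to 5 mg/kg parent (5 mg equiv/kg). Prodrugs were given in 5% dextrose in water. Parents were given in ethanol/propylene glycol formulation. For LPV species, a 5 mg/kg RTV gavage dose was given first. Plasma was analyzed by reversed-phase HPLC with an internal standard. Cmax is in µg/mL and AUC in µg·h/mL.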

[7] = AUC in Sprague-Dawley rat plasma at 5 mg/kg, po coadministered with RTV; type: ADME, organism-based; set-up: dose 5 mg/kg, route oral; how it was run: as §1
[8] = Chemical stability assessed as half life at pH 7.4 by HPLC; type: physicochemical; conditions: buffer
[9] = Chemical stability assessed as half life at pH 5 by HPLC; type: physicochemical; conditions: buffer
[10] = Chemical stability assessed as half life at pH 9 by HPLC; type: physicochemical; conditions: buffer
[11] = Cmax in po dosed Beagle dog at dose molar equivalent to 5 mg/kg RTV coadministered with LPV dosed as 5% dextrose containing solution; type: ADME, organism-based, Canis lupus familiaris; set-up: dose 5 mg/kg, route oral; conditions: in vivo
How it was run: (§2)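 Male and female beagle dogs (8-12 kg, n = 3) were dosed orally at 5 mg equiv/kg of parent. Parents were dissolved in 5% dextrose with 20% ethanol, 30% propylene glycol and 2 equiv methanesulfonic acid. Prodrugs were dissolved in 5% dextrose. Plasma was measured by reversed-phase HPLC with an internal standard. Cmax is in µg/mL and AUC in µg·h/mL.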

[12] = AUC in po dosed Beagle dog at dose molar equivalent to 5 mg/kg RTV coadministered with LPV-OMP dosed as 5% dextrose containing solution; type: ADME, organism-based, Canis lupus familiaris; set-up: dose 5 mg/kg, route oral; conditions: plasma; how it was run: as §2
[13] = test system: Rattus norvegicus; experiment: AUC in Sprague-Dawley rat plasma at 5 mg/kg, po; type: ADME, organism-based; set-up: dose 5 mg/kg, route oral; conditions: in vivo; how it was run: as §1
[14] = Cmax in po dosed Beagle dog at dose molar equivalent to 5 mg/kg RTV coadministered with LPV-OMP dosed as 5% dextrose containing solution; type: ADME, organism-based, Canis lupus familiaris; set-up: dose 5 mg/kg, route oral; conditions: in vivo; how it was run: as §2
[15] = AUC in po dosed Beagle dog at dose molar equivalent to 5 mg/kg RTV coadministered with LPV dosed as 5% dextrose containing solution; type: ADME, organism-based, Canis lupus familiaris; set-up: dose 5 mg/kg, route oral; conditions: plasma; how it was run: as §2

What does the source list for `Cc1cccc(C)c1OCC(=O)N[C@@H](Cc1ccccc1)[C@H](C[C@H](Cc1ccccc1)NC(=O)[C@H](C(C)C)N1CCCNC1=O)OCOP(=O)([O-])[O-].[Na+].[Na+]`?
solubility thermodynamic [1]: > 5000 µg/mL; half-life [2]: 468 min; half-life [3]: 13.9 min

Which clearance [4] does the source give for `CC(C)c1nc(CN(C)C(=O)N[C@H](C(=O)N[C@@H](Cc2ccccc2)C[C@H](OP(=O)([O-])[O-])[C@H](Cc2ccccc2)NC(=O)OCc2cncs2)C(C)C)cs1.[Na+].[Na+]` here?
The clearance was 43 mL/min/kg.

And the half-life [5]?
The half-life was 13.8 min.

With `Cc1cccc(C)c1OCC(=O)N[C@@H](Cc1ccccc1)[C@@H](O)C[C@H](Cc1ccccc1)NC(=O)[C@H](C(C)C)N1CCCNC1=O` [LOPINAVIR] as the compound, how does the Cmax [6] read?
The Cmax was 1550 ng/mL.

What about the AUC [7] of the same compound?
Its AUC is 9280 ng·h/mL.

And the solubility thermodynamic [1]?
The solubility thermodynamic was 7 µg/mL (≈ 11.1 µM).

What does the source list for `CC(C)c1nc(CN(C)C(=O)N[C@H](C(=O)N[C@@H](Cc2ccccc2)C[C@H](OCOP(=O)([O-])[O-])[C@H](Cc2ccccc2)NC(=O)OCc2cncs2)C(C)C)cs1.[Na+].[Na+]`?
solubility thermodynamic [1]: > 5000 µg/mL; half-life [2]: 516 min; half-life [3]: 7 min

Which half-life [3] does the source give for `CCCC(O[C@@H](C[C@H](Cc1ccccc1)NC(=O)[C@@H](NC(=O)N(C)Cc1csc(C(C)C)n1)C(C)C)[C@H](Cc1ccccc1)NC(=O)OCc1cncs1)OP(=O)([O-])[O-].[Na+].[Na+]` (stereo not given in full) here?
Its half-life is 31.7 min.

Which results are given for `Cc1cccc(C)c1OCC(=O)N[C@@H](Cc1ccccc1)[C@H](C[C@H](Cc1ccccc1)NC(=O)[C@H](C(C)C)N1CCCNC1=O)OC(C)OP(=O)([O-])[O-].[Na+].[Na+]` (stereo not given in full)?
half-life [8]: 19 days; solubility thermodynamic [1]: > 5000 µg/mL; half-life [9]: 133 min; half-life [2]: < 15 min; half-life [10]: > 100 days; half-life [3]: 20.4 min

What does the source list for `CC(O[C@@H](C[C@H](Cc1ccccc1)NC(=O)[C@@H](NC(=O)N(C)Cc1csc(C(C)C)n1)C(C)C)[C@H](Cc1ccccc1)NC(=O)OCc1cncs1)OP(=O)([O-])[O-].[Na+].[Na+]` (stereo not given in full)?
half-life [8]: 12 days; solubility thermodynamic [1]: > 5000 µg/mL; half-life [9]: 76 min; half-life [2]: < 15 min; half-life [10]: > 100 days; half-life [3]: 14.8 min

For `CC(C)c1nc(CN(C)C(=O)N[C@H](C(=O)N[C@@H](Cc2ccccc2)C[C@H](OC(OP(=O)([O-])[O-])C(C)C)[C@H](Cc2ccccc2)NC(=O)OCc2cncs2)C(C)C)cs1.[Na+].[Na+]` (stereo not given in full), which half-life [3] is on record?
The half-life was greater than 30 min.

For `CC(C)c1nc(CN(C)C(=O)N[C@H](C(=O)N[C@@H](Cc2ccccc2)C[C@H](O)[C@H](Cc2ccccc2)NC(=O)OCc2cncs2)C(C)C)cs1` [RITONAVIR], which Cmax [11] is on record?
The Cmax was 1320 ng/mL.

What about the AUC [12] of the same compound?
The AUC was 4430 ng·h/mL.

What about the AUC [13] of the same compound?
Its AUC is 3530 ng·h/mL.

And the Cmax [14]?
Its Cmax is 2130 ng/mL.

And the AUC [15]?
The AUC was 2190 ng·h/mL.
